Assays:
Type in all cases: cell-based
[1] = target: T1, RNA polymerase II (Mus musculus) (UniProt P08775+Q8CFI7+P97760+A0A3Q4L2S8+Q80UW8+P61219+P62488+Q923G2+P60898+O08740+Q63871+P62876); assay: Inhibition of RNA polymerase II in mouse B16-F1 migrating cells assessed as fold change in Eri3-RNA stability at 0.1 mM measured by ChIP-seq analysis relative to control cells
[2] = target: T1, RNA polymerase II (Mus musculus); assay: Inhibition of RNA polymerase II in mouse B16-F1 migrating cells assessed as fold change in Phf20l1-RNA stability at 0.1 mM measured by […] analysis relative to control cells
[3] = target: T1, RNA polymerase II (Mus musculus); assay: Inhibition of RNA polymerase II in mouse B16-F1 migrating cells assessed as fold change in Repin1-RNA stability at 0.1 mM measured by […] analysis relative to control cells
[4] = target: T1, RNA polymerase II (Mus musculus); assay: Inhibition of RNA polymerase II in mouse B16-F1 migrating cells assessed as fold change in 2310030G06Rik-RNA stability at 0.1 mM measured by […] analysis relative to control cells
[5] = target: T1, RNA polymerase II (Mus musculus); assay: Inhibition of RNA polymerase II in mouse B16-F1 migrating cells assessed as fold change in Fosb-RNA stability at 0.1 mM measured by ChIP-seq analysis relative to control cells
[6] = target: T1, RNA polymerase II (Mus musculus); assay: Inhibition of RNA polymerase II in mouse B16-F1 migrating cells assessed as fold change in Cbx1-RNA stability at 0.1 mM measured by […] analysis relative to control cells
[7] = target: T1, RNA polymerase II (Mus musculus); assay: Inhibition of RNA polymerase II in mouse B16-F1 migrating cells assessed as fold change in Trpv2-RNA stability at 0.1 mM measured by […] analysis relative to control cells
[8] = target: T1, RNA polymerase II (Mus musculus); assay: Inhibition of RNA polymerase II in mouse B16-F1 migrating cells assessed as fold change in Alkbh2-RNA stability at 0.1 mM measured by […] analysis relative to control cells
[9] = target: T1, RNA polymerase II (Mus musculus); assay: Inhibition of RNA polymerase II in mouse B16-F1 migrating cells assessed as fold change in Borcs8-RNA stability at 0.1 mM measured by […] analysis relative to control cells
How it was run: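 Mouse B16-F1 melanoma cells grown to confluence on fibronectin in DMEM/10% FCS at 37 °C, 7% CO2. Migration induced by multiple scratches and 3 h incubation; unscratched controls. DRB 0.1 mM added 3 h before lysis. RNA from poly A-selected mRNA was sequenced (RNA-seq, three replicates per DRB group). Fold change computed for DRB-treated migrating vs DRB-treated control cells; cutoffs fold change >1.3, FDR <0.05.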

[10] = target: T1, RNA polymerase II (Mus musculus); assay: Inhibition of RNA polymerase II in mouse B16-F1 migrating cells assessed as fold change in Nek7-RNA stability at 0.1 mM measured by ChIP-seq analysis relative to control cells
[11] = target: T1, RNA polymerase II (Mus musculus); assay: Inhibition of RNA polymerase II in mouse B16-F1 migrating cells assessed as fold change in Cenpc1-RNA stability at 0.1 mM measured by […] analysis relative to control cells
[12] = target: T1, RNA polymerase II (Mus musculus); assay: Inhibition of RNA polymerase II in mouse B16-F1 migrating cells assessed as fold change in Pde12-RNA stability at 0.1 mM measured by […] analysis relative to control cells
[13] = target: Histone-lysine N-methyltransferase EZH2 (Mus musculus) (UniProt Q61188); assay: Inhibition of EZH2 in mouse B16-F1 migrating cells assessed as fold change in H3K27me3-buffered regulated Sqle-mRNA expression at 3 uM measured by […] analysis relative to control cells
How it was run: (§1)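 Confluent B16-F1 cells on fibronectin-coated plates were scratched at multiple sites, washed once with DMEM and left to migrate 3 h in growth medium (37 °C, 7% CO2); unscratched cells served as control. GSK343 (3 µM) was added 3 h before lysis. Poly A mRNA was sequenced (RNA-seq), with 5 replicates for untreated and 3 for treated cells. Differential expression was called by linear model with batch correction, at FDR <0.05 and fold change ≥1.3.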

[14] = target: Histone-lysine N-methyltransferase EZH2 (Mus musculus) (UniProt Q61188); assay: Inhibition of EZH2 in mouse B16-F1 migrating cells assessed as fold change in H3K27me3-buffered regulated Dzip3-mRNA expression at 3 uM measured by […] analysis relative to control cells
How it was run: (§2)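 Confluent B16-F1 cells on fibronectin-coated plates, cultured at 37 °C and 7% CO2, were scratched at multiple sites to induce migration. They were then held 3 h in growth medium containing 3 µM GSK343, with the inhibitor added 3 h before lysis. Unscratched cells served as controls. Poly A mRNA was analysed by RNA-seq (n=3 GSK343, n=5 controls). Linear models removed batch effects, and buffered genes were those altered only under GSK343 (FDR <0.05, fold change >1.3).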

[15] = target: Histone-lysine N-methyltransferase EZH2 (Mus musculus) (UniProt Q61188); assay: Inhibition of EZH2 in mouse B16-F1 migrating cells assessed as fold change in H3K27me3-buffered regulated Nup37-mRNA expression at 3 uM measured by […] analysis relative to control cells; how it was run: as §2
[16] = target: Histone-lysine N-methyltransferase EZH2 (Mus musculus) (UniProt Q61188); assay: Inhibition of EZH2 in mouse B16-F1 migrating cells assessed as fold change in H3K27me3-buffered regulated Rhobtb3-mRNA expression at 3 uM measured by […] analysis relative to control cells; how it was run: as §1
[17] = target: Histone-lysine N-methyltransferase EZH2 (Mus musculus) (UniProt Q61188); assay: Inhibition of EZH2 in mouse B16-F1 migrating cells assessed as fold change in H3K27me3-buffered regulated Dlg4-mRNA expression at 3 uM measured by ChIP-seq analysis relative to control cells; how it was run: as §2
[18] = target: Histone-lysine N-methyltransferase EZH2 (Mus musculus) (UniProt Q61188); assay: Inhibition of EZH2 in mouse B16-F1 migrating cells assessed as fold change in H3K27me3-buffered regulated Ttc14-mRNA expression at 3 uM measured by ChIP-seq analysis relative to control cells; how it was run: as §1
[19] = target: Histone-lysine N-methyltransferase EZH2 (Mus musculus) (UniProt Q61188); assay: Inhibition of EZH2 in mouse B16-F1 migrating cells assessed as fold change in H3K27me3-buffered regulated Zc3h7a-mRNA expression at 3 uM measured by […] analysis relative to control cells; how it was run: as §1
[20] = target: Histone-lysine N-methyltransferase EZH2 (Mus musculus) (UniProt Q61188); assay: Inhibition of EZH2 in mouse B16-F1 migrating cells assessed as fold change in H3K27me3-independent regulated Fosl2-mRNA expression at 3 uM measured by […] analysis relative to control cells; how it was run: as §1
[21] = target: Histone-lysine N-methyltransferase EZH2 (Mus musculus) (UniProt Q61188); assay: Inhibition of EZH2 in mouse B16-F1 migrating cells assessed as fold change in H3K27me3-buffered regulated Kcnj14-mRNA expression at 3 uM measured by ChIP-seq analysis relative to control cells; how it was run: as §2
[22] = target: Histone-lysine N-methyltransferase EZH2 (Mus musculus) (UniProt Q61188); assay: Inhibition of EZH2 in mouse B16-F1 migrating cells assessed as fold change in H3K27me3-independent regulated Eva1a-mRNA expression at 3 uM measured by ChIP-seq analysis relative to control cells; how it was run: as §1
[23] = target: Histone-lysine N-methyltransferase EZH2 (Mus musculus) (UniProt Q61188); assay: Inhibition of EZH2 in mouse B16-F1 migrating cells assessed as fold change in H3K27me3-independent regulated Cep290-mRNA expression at 3 uM measured by […] analysis relative to control cells; how it was run: as §1
[24] = target: Histone-lysine N-methyltransferase EZH2 (Mus musculus) (UniProt Q61188); assay: Inhibition of EZH2 in mouse B16-F1 migrating cells assessed as fold change in H3K27me3-buffered regulated Hunk-mRNA expression at 3 uM measured by […] analysis relative to control cells; how it was run: as §2

Sequence of Histone-lysine N-methyltransferase EZH2 (Mus musculus) (Q61188 whole entry): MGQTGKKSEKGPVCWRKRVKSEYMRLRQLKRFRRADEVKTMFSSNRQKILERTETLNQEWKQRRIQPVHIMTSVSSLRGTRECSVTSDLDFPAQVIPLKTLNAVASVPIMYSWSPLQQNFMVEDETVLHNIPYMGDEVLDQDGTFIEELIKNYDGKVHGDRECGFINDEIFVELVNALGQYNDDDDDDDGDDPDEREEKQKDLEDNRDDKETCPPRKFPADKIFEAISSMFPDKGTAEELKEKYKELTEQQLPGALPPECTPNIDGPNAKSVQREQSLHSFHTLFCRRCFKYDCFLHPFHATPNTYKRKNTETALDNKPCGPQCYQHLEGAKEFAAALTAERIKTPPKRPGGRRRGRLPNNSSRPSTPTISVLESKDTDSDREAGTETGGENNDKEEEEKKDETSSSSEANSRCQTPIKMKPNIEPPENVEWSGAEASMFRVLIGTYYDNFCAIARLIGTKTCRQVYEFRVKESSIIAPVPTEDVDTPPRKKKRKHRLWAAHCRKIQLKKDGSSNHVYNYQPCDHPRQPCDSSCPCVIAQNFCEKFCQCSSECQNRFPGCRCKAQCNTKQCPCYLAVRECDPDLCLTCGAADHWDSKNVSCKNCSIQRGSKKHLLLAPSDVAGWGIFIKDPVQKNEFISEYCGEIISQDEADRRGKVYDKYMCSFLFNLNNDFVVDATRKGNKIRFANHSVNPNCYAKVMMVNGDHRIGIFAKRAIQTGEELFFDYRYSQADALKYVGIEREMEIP

OC[C@H]1O[C@@H](n2cnc3cc(Cl)c(Cl)cc32)[C@H](O)[C@@H]1O
log2FC [1]: 0.38
log2FC [2]: -0.65
log2FC [3]: -0.71
log2FC [4]: -0.91
log2FC [5]: 2.03
log2FC [6]: -0.56
log2FC [7]: 0.41
log2FC [8]: 0.66
log2FC [9]: 0.57
log2FC [10]: -0.66
log2FC [11]: -0.84
log2FC [12]: -0.77

CCCc1cc(C)[nH]c(=O)c1CNC(=O)c1cc(-c2ccnc(N3CCN(C)CC3)c2)cc2c1cnn2C(C)C
log2FC [13]: 0.39
log2FC [14]: -0.4
log2FC [15]: -0.38
log2FC [16]: -0.62
log2FC [17]: 0.39
log2FC [18]: -0.44
log2FC [19]: -0.42
log2FC [20]: 0.7
log2FC [21]: 1.07
log2FC [22]: 0.84
log2FC [23]: -0.62
log2FC [24]: -0.5
